Assay results as given in ChEMBL document CHEMBL1127823, “The effect of fluorine substitution on the metabolism and antimalarial activity of amodiaquine” (J Med Chem, 1994).
One block for each compound: values may come before it.

Key:
Plasmodium falciparum [1] = assay: Antimalarial activity against Plasmodium falciparum T9-96; format: functional, organism-based
In short: (§1)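 P. falciparum (Thai isolates; K1 uncloned, T9-96 cloned) kept in continuous culture in human erythrocytes, RPMI 1640 with 25 mM HEPES, 32 mM NaHCO3, 10% human serum, gassed 3% O2/4% CO2/93% N2. 48-h assay at 1% initial parasitaemia, 5% haematocrit; drugs from ethanol stocks (final <1% ethanol).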

[2] = pKa value of compound was evaluated; format: physicochemical
Plasmodium falciparum [3] = assay: Antimalarial activity against Plasmodium falciparum K1; format: functional, organism-based; in short: as §1

SMILES: CCN(CC)Cc1cc(Nc2ccnc3cc(Cl)ccc23)ccc1O
IC50 (Plasmodium falciparum [1]): 20 nM | pKa [2]: 4.95 | IC50 (Plasmodium falciparum [3]): 24 nM

SMILES: CCN(CC)Cc1cc(Nc2ccnc3cc(Cl)ccc23)ccc1F
IC50 (Plasmodium falciparum [1]): 40 nM | pKa [2]: 4.39 | IC50 (Plasmodium falciparum [3]): 59 nM

SMILES: CCN(CC)Cc1cc(Nc2ccnc3cc(Cl)ccc23)c(F)c(F)c1O
IC50 (Plasmodium falciparum [1]): 40 nM | pKa [2]: 3.42 | IC50 (Plasmodium falciparum [3]): 56 nM

SMILES: CCN(CC)Cc1c(O)c(F)c(F)c(Nc2ccnc3cc(Cl)ccc23)c1F
IC50 (Plasmodium falciparum [1]): 291 nM | pKa [2]: 2.17 | IC50 (Plasmodium falciparum [3]): 500 nM

More lines, in order of falling IC50 (Plasmodium falciparum [1]), values ahead:

IC50 (Plasmodium falciparum [1]): 37 nM | pKa [2]: 3.96 | IC50 (Plasmodium falciparum [3]): 42 nM
SMILES: CCN(CC)Cc1cc(Nc2ccnc3cc(Cl)ccc23)cc(F)c1O

IC50 (Plasmodium falciparum [1]): 34 nM | pKa [2]: 2.59 | IC50 (Plasmodium falciparum [3]): 41 nM
SMILES: CCN(CC)Cc1c(O)cc(F)c(Nc2ccnc3cc(Cl)ccc23)c1F
